The values below come from paper PMC11590664 (European journal of medicinal chemistry, 2023).

Usually IC50 stands for the concentration needed to halve the response being measured.

Molecules are shown by their SMILES.

In assay [1] the test system is phosphorylation of FLT3 and ERK in MOLM14 cells. The experiment in a line: Western blot, MOLM14 cells. Conditions: 2 h. The format is cell-based, human. In short, it runs like this: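 Cells kept at 37 °C under 5 % CO2. Total cell lysates separated by SDS-PAGE and transferred to nitrocellulose. Membranes probed with primary antibodies to pFLT3 Y842, total FLT3, pERK, total ERK and GAPDH, then with secondary antibodies, and imaged.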

The next assay deals with HEK-293 cells. The experiment in a line: Cytotoxicity / viability assay, HEK-293. The format is cell-based. The following applies: Homo sapiens, HEK293, read-out: HEK-293 IC50. In short, it runs like this:
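HEK-293 cells were grown in medium per the provider's instructions with 100 units/mL penicillin and 100 μg/mL streptomycin, at 37 °C in 5 % CO2. Log-phase cells were seeded at 5000 per well, left 24 h, then exposed in triplicate to a range of test compound concentrations for 72 h. Resazurin was added for 4–6 h and fluorescence read. Values are relative to DMSO vehicle, with IC50 from a variable-slope normalized-response fit. Each compound was tested at least three times.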

A further assay deals with KIT (Homo sapiens, UniProt P10721). Put plainly: KINOMEscan site-directed competition binding assay, KIT. The following applies: 4.5 nM compound, 97 kinase panel. In short, it runs like this: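 Competition binding read by qPCR against DNA-tagged kinases. Streptavidin magnetic beads loaded with biotinylated ligand (30 min, RT), biotin-blocked and washed. Kinase, beads and test compound (diluted from 100x DMSO stocks) combined in 20 % SeaBlock, 0.17x PBS, 0.05 % Tween 20, 6 mM DTT; 1 h RT with shaking. […] Kinase in eluate quantified by qPCR.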
Chain of KIT (P10721 26-976): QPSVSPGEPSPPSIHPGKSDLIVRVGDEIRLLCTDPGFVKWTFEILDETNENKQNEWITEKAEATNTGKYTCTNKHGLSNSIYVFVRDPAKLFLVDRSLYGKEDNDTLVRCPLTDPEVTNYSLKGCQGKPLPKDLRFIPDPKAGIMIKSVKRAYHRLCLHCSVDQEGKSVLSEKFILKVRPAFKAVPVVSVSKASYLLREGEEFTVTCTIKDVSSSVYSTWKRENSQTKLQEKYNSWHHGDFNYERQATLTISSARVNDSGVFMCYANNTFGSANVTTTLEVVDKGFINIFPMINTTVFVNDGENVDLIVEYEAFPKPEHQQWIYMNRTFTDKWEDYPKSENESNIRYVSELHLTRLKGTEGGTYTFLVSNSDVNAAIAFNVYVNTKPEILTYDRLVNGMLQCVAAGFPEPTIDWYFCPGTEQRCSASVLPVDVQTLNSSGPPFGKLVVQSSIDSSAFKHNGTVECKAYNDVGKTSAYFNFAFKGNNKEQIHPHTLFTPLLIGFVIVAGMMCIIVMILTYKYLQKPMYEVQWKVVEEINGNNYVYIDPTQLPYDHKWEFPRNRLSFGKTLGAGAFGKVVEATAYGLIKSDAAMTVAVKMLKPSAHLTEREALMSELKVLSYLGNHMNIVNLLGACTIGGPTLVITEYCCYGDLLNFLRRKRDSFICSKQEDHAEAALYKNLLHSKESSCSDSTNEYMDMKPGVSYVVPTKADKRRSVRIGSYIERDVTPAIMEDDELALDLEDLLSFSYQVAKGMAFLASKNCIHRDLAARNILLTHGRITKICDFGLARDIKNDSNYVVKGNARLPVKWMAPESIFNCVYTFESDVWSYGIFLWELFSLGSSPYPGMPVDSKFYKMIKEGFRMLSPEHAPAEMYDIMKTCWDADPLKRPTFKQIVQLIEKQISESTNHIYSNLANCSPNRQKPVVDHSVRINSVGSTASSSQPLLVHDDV

In the case of `Cn1cc(-c2ccn3c(-c4cccc(Nc5ccc(S(C)(=O)=O)cc5)n4)cnc3c2)cn1` [Compound 24, 6-(7-(1-methyl-1H-pyrazol-4-yl)imidazo [1,2-a]pyridin-3-yl)-N-(4-(methylsulfonyl)phenyl)pyridin-2-amine], the “inhibitory effects on the phosphorylation of FLT3 and ERK” value was “noticeable signal downregulation” in assay [1] (1X IC50 (4.5 nM)) and “nearly complete signal downregulation” in assay [1] (10X IC50). The concentration for half-maximal inhibition (IC50) with HEK-293 cells is greater than 1 µM. In addition, the “binding affinity with KIT” value at KIT is on record as “minimal binding affinity”.
With `COc1ccc(Nc2cccc(-c3cnc4cc(-c5cnn(C)c5)ccn34)n2)cc1OC` [Compound 20, N-(3,4-dimethoxyphenyl)-6-(7-(1-methyl-1H-pyrazol-4-yl)imidazo [1,2-a]pyridin-3-yl)pyridin-2-amine], in the assay with HEK-293 cells, the IC50 is greater than 1 µM.
As for `COc1cc(Nc2cccc(-c3cnc4cc(-c5ccc(S(C)(=O)=O)cc5)ccn34)n2)cc(OC)c1OC` [Compound 42, 6-(7-(4-(methylsulfonyl)phenyl)imidazo [1,2-a]pyridin-3-yl)-N-(3,4,5-trimethoxyphenyl)pyridin-2-amine], in the assay with HEK-293 cells, the half-maximal inhibitory concentration (IC50) was greater than 1 µM.
